Shown is part of a subset that was picked to be rich in hits.
STK33 kinase inh: inhibitors of human STK33 kinase; AID 2661; purified STK33, MBP phosphorylation, ADP-Glo luminescence; Q9BYT3; inhibition, % at 10 µM; 320,000 compounds, 0.073% hits;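 active means inhibition at or above 25%, using the most active replicate where run in duplicate; inactive means inhibition below 25%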
GSK3B inh: blocks human GSK3beta kinase activity | GST-GSK3beta kinase, ADP-Glo luminescence, 60 min; active compounds read low | AID 2097 | activity score (negative = inhibition), % at 10 µM | P49841 | 300,000 compounds, 0.038% hits;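 active means more than half of replicate wells score below -50%, meaning over 50% inhibition versus plate controls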;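 further: 0% = median DMSO wells and -100% = median GW8510 positive control wells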
Target sequence (P49841 whole entry, looked up): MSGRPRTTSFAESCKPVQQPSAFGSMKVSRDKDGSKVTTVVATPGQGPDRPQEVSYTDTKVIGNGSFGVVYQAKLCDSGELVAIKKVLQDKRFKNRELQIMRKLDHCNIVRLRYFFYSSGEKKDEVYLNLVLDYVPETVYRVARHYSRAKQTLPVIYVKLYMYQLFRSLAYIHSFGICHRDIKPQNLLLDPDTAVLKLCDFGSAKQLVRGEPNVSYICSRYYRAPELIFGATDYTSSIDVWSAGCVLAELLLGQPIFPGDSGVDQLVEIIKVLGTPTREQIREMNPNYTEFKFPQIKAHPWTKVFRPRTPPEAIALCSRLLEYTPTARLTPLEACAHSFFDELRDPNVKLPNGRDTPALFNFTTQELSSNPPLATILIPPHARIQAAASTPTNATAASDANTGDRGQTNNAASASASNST
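Test system: GST-tagged human GSK3beta kinase, cell-free; evaluation: activity score scaled between in-plate DMSO and GW8510 controls; measured by: ADP-Glo luminescence; incubation: 60 min reaction, RT; benchmarks: DMSO and 20 µM GW8510; reagent: peptide substrate plus 25 µM ATP (final); medium: Tris/MgCl2 kinase buffer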
Dyrk1A ADPGlo: inhibitors of rat Dyrk1A kinase | 310,000 compounds, 0.43% hits | inhibition, % at 12.5 µM | ADP-Glo luminescence, NFATc1 peptide | Q63470; in the data active means inhibition above about 50%;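 further: plate controls were vehicle with enzyme for no effect and no enzyme for full effect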
GSK3A inh: human GSK-3 alpha kinase inhibition | inhibition, % at 10 µM | 320,000 compounds, 0.1% hits | AID 2650 | ADP-Glo luminescence, 60 min;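 active means more than half of replicates show inhibition above 20%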;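 further: GST-tagged GSK-3 alpha with peptide substrate and 25 µM ATP; 0% = DMSO neutral wells and 100% = GW8510 positive control wells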
Dyrk1A artifact: interferes with ADP-Glo luciferase readout without Dyrk1A. 1,300 tested, under 10 active. ADP-Glo luciferase artifact assay, no Dyrk1A, luminescence. AC50, µM (top dose mostly 12 µM), for inactives: at the top dose activity change, negative = inhibition. shares compounds with Dyrk1A ADPGlo. AID 588348;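 active means fitted half-maximal dose AC50 no more than ten times the top valid tested dose, with luminescence dropping as dose rises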
Active calls of the source: *.

CC12CCC(C(=O)Nc3nc4ccc(Br)cc4s3)(OC1=O)C2(C)C (configuration not stated) was read as STK33 kinase inh 0.2, GSK3B inh -0.4, Dyrk1A ADPGlo 81.8*, GSK3A inh -1.0 and Dyrk1A artifact 7.2%.
For Cc1ccc(Nc2nc(N)c([N+](=O)[O-])c(NCCO)n2)cc1C the results were STK33 kinase inh 1.7, GSK3B inh -10.8, Dyrk1A ADPGlo 6.6 and GSK3A inh 42.2.
Screening O=C1NC(=O)/C(=C\c2ccc(Br)o2)S1 returned STK33 kinase inh -1.7, GSK3B inh 0.5, Dyrk1A ADPGlo 65.6*, GSK3A inh 5.5 and Dyrk1A artifact 13.0%.
`COc1cc2c(oc(=O)c3cc(C)cc(OC)c32)c2c(C3OC(C)C(O)C(C)(O)C3O)ccc(O)c12` (configuration not stated) gave Dyrk1A ADPGlo 2.0.
Screening Cc1ccsc1/C=N/Nc1ncnc2nc[nH]c12 returned STK33 kinase inh 9.0, GSK3B inh -26.3, Dyrk1A ADPGlo 53.8*, GSK3A inh 45.8 and Dyrk1A artifact 2.1%.
`CC(C)=CCc1cc(-c2oc3cc(O)cc(O)c3c(=O)c2O)ccc1O` gave STK33 kinase inh 6.2, GSK3B inh 3.1, Dyrk1A ADPGlo 62.7*, GSK3A inh 7.9 and Dyrk1A artifact 9.5%.
COc1ccc(-c2nc3ccccc3s2)cc1O was read as STK33 kinase inh 3.3, GSK3B inh -1.8, Dyrk1A ADPGlo -4.0 and GSK3A inh 3.7.
Screening CCOc1cc(-c2nc3ccccc3s2)ccc1O returned STK33 kinase inh -0.2, GSK3B inh 4.0, Dyrk1A ADPGlo 58.2*, GSK3A inh -0.8 and Dyrk1A artifact 7.6%.
COc1nc(C)ccc1-c1noc(-c2ccccn2)n1 was read as STK33 kinase inh 0.5, GSK3B inh 1.1, Dyrk1A ADPGlo 56.7*, GSK3A inh 0.6 and Dyrk1A artifact 8.4%.
`C/C(=C/c1oc2ccc(O)cc2c1[N+](=O)[O-])N(C)C` gave STK33 kinase inh 0.4, GSK3B inh -2.9, Dyrk1A ADPGlo 51.9*, GSK3A inh -0.7 and Dyrk1A artifact 6.9%.
`C(=N\Nc1ncnc2nc[nH]c12)/c1cccs1` gave STK33 kinase inh 4.7, GSK3B inh -48.8, Dyrk1A ADPGlo 66.0*, GSK3A inh 42.6 and Dyrk1A artifact -0.8%.
For O=C1NC(=O)/C(=C/c2ccc(-c3cc(C(=O)O)ccc3Cl)o2)S1 the results were STK33 kinase inh 12.7, GSK3B inh 2.2, Dyrk1A ADPGlo 60.9*, GSK3A inh 27.6 and Dyrk1A artifact 9.7%.
O=C1N/C(=N/S(=O)(=O)Cc2ccccc2)S/C1=C/c1ccc2c(c1)OCO2 was read as STK33 kinase inh 14.6, GSK3B inh -3.3, Dyrk1A ADPGlo 92.0*, GSK3A inh 71.1* and Dyrk1A artifact 7.8%.
O=C(N/N=C/c1ccc(O)c(O)c1)N/N=C/c1ccc(O)c(O)c1 was read as STK33 kinase inh 23.9, GSK3B inh -39.8, Dyrk1A ADPGlo 80.4*, GSK3A inh 53.9* and Dyrk1A artifact 6.8%.
Clc1c(Cl)c(Cl)c2n[nH]nc2c1Cl was read as STK33 kinase inh 4.3, GSK3B inh 1.1, Dyrk1A ADPGlo 79.8*, GSK3A inh 6.1 and Dyrk1A artifact 10.1%.
`COc1cccc(Nc2nc(NCCO)c3ccccc3n2)c1` gave STK33 kinase inh 7.3, GSK3B inh -0.9, Dyrk1A ADPGlo 52.3* and Dyrk1A artifact 1.7%.
C[C@H]1CN([C@@H](C)CO)C(=O)c2cc(NC(=O)CCN3CCOCC3)ccc2O[C@H]1CN(C)C(=O)Nc1ccc(F)cc1 was read as STK33 kinase inh -1.3, Dyrk1A ADPGlo -2.0 and GSK3A inh -1.6.
`CCOC(=O)c1nnc(-c2ccc(C)cc2)nc1Sc1ccc(Cl)cc1` gave STK33 kinase inh -0.7, GSK3B inh 3.2, Dyrk1A ADPGlo 54.9*, GSK3A inh -4.6 and Dyrk1A artifact 6.5%.
COc1ccc2cc3cc(C(=O)NCCN4CCN(Cc5ccccc5)CC4)oc3nc2c1 was read as STK33 kinase inh -0.3, GSK3B inh 5.3, Dyrk1A ADPGlo 51.7*, GSK3A inh 2.4 and Dyrk1A artifact 9.3%.
COc1ccc(OCC(=O)N(C)Cc2ccccc2)cc1 was read as STK33 kinase inh -5.3, GSK3B inh -1.4, Dyrk1A ADPGlo 0.5 and GSK3A inh 0.9.
CSc1ccc(Cn2nnc(C(=O)NCc3ccccc3)c2N)cc1 was read as STK33 kinase inh -2.0, GSK3B inh 3.4, Dyrk1A ADPGlo -3.2 and GSK3A inh -2.8.
`COc1cc2cc[n+](Cc3ccc([N+](=O)[O-])cc3)cc2cc1OC` gave STK33 kinase inh 0.3, GSK3B inh 3.9, Dyrk1A ADPGlo 2.5 and GSK3A inh 2.0.
`CCCN(CCC)CCCNC(=O)c1cc2cc3ccc(OC)cc3nc2o1` gave STK33 kinase inh -0.4, GSK3B inh -7.0, Dyrk1A ADPGlo 37.3 and GSK3A inh 9.5.
For Cc1ccc(/C=C2/Sc3ccc(C(=O)NCCN4CCOCC4)cc3NC2=O)cc1 the results were STK33 kinase inh -0.9, GSK3B inh -2.6 and GSK3A inh -1.5.
Screening CCOC(=O)C1=C(C)OC(N)=C(C#N)C1c1ccc(O)c(OC)c1 (configuration not stated) returned STK33 kinase inh -0.1, GSK3B inh -4.1, Dyrk1A ADPGlo 51.4*, GSK3A inh -1.3 and Dyrk1A artifact 11.1%.
`O=C(CCNC(=O)C1CCN(S(=O)(=O)c2ccc(F)cc2)CC1)Nc1ccccc1` gave STK33 kinase inh -0.6, GSK3B inh 0.8, Dyrk1A ADPGlo -0.1 and GSK3A inh -1.5.
For COc1ccc(CCNC(=O)/C=C/c2ccco2)cc1 the results were STK33 kinase inh -1.6, Dyrk1A ADPGlo 1.3 and GSK3A inh -2.5.
N/C(=N\OC(=O)c1ccc2c(c1)OCO2)c1cccc([N+](=O)[O-])c1 was read as STK33 kinase inh 3.6, GSK3B inh 1.5, Dyrk1A ADPGlo 5.0 and GSK3A inh 0.1.
Screening O=C(Cn1cnc([N+](=O)[O-])n1)c1ccc(O)c(O)c1 returned STK33 kinase inh -2.0, GSK3B inh -1.1, Dyrk1A ADPGlo 5.2 and GSK3A inh -1.7.
For Cn1c(=O)c(=O)n(C)c2cc(S(=O)(=O)N3CCCC3C(=O)Nc3ccc(F)cc3)ccc21 (configuration not stated) the results were STK33 kinase inh -1.3, GSK3B inh 3.5, Dyrk1A ADPGlo -3.8 and GSK3A inh 4.0.
For COc1ccc(C(=O)Nc2nc3ccccc3[nH]2)cc1S(=O)(=O)N1CCOCC1 the results were STK33 kinase inh 6.9, GSK3B inh 0.7, Dyrk1A ADPGlo 55.0*, GSK3A inh -3.5 and Dyrk1A artifact 10.1%.
COc1ccc2cc(C(=O)Nc3ccc(Cl)cc3)sc(=O)c2c1OC was read as STK33 kinase inh -0.4, GSK3B inh -1.4, Dyrk1A ADPGlo 2.1 and GSK3A inh -0.3.
For CCCCN(CC)CCCNC(=O)c1cc2cc3ccc(OC)cc3nc2o1 the results were STK33 kinase inh 2.0, GSK3B inh -3.0, Dyrk1A ADPGlo 50.2*, GSK3A inh -12.6 and Dyrk1A artifact 9.0%.
CCO/C(=C/c1sc2ccc(OC)cc2[n+]1CCCS(=O)(=O)[O-])CC was read as STK33 kinase inh 0.5, GSK3B inh 0.1, Dyrk1A ADPGlo 57.2*, GSK3A inh 3.9 and Dyrk1A artifact 8.7%.
`Cc1ccc(C(=O)Nc2ccc(O)cc2C(=O)O)cc1` gave STK33 kinase inh 1.9, GSK3B inh -9.0, Dyrk1A ADPGlo 3.9 and GSK3A inh -0.6.

High-throughput results from PubChem.
